Assays:
Assay type in all cases: functional
[1] = test system: OVCAR-3; assay: Cytotoxicity against human OVCAR3 cells assessed as cell growth at 10 uM after 48 hrs by SRB assay; conditions: OVCAR-3, 48 h, read-out: Activity
In short: (§1)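 First stage of the NCI 60 human tumour cell line screen: a single dose is tested against every line. Cell growth is read as cellular protein by sulforhodamine B colorimetry after 48 h of drug exposure, with reference to a time-zero control and to untreated plates.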

[2] = test system: MDA-MB-468; assay: Cytotoxicity against human MDA-MB-468 cells assessed as cell growth at 10 uM after 48 hrs by SRB assay; conditions: MDA-MB-468, 48 h, read-out: Activity; in short: as §1
[3] = test system: CAKI-1; assay: Cytotoxicity against human CAKI-1 cells assessed as cell growth at 10 uM after 48 hrs by SRB assay; conditions: CAKI-1, 48 h, read-out: Activity
[4] = (§2) Cytotoxicity against human NCI-ADR-RES cells assessed as growth inhibition after 48 hrs by SRB assay
In short: (§3)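 NCI 60-cell-line screen, five-dose stage: each cell line exposed for 48 h to five concentrations spanning five log steps; cellular protein measured by sulforhodamine B colorimetry. A time-zero cell control and plates without drug are used to derive GI50, TGI and LC50 from log-concentration dose-response curves.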

[5] = test system: NCI/ADR-RES; assay: as §2; in short: as §3
[6] = test system: SK-MEL-5; assay: Cytotoxicity against human SK-MEL-5 cells assessed as growth inhibition after 48 hrs by SRB assay; in short: as §3
[7] = test system: SK-MEL-28; assay: Cytotoxicity against human SK-MEL-28 cells assessed as growth inhibition after 48 hrs by SRB assay; in short: as §3
[8] = test system: OVCAR-8; assay: Cytotoxicity against human OVCAR8 cells assessed as growth inhibition after 48 hrs by SRB assay; in short: as §3
[9] = test system: A549; assay: Cytotoxicity against human A549 cells assessed as growth inhibition after 48 hrs by SRB assay
In short: (§4)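 NCI 60-cell-line five-dose screen at […]. Drug exposure was 48 h, followed by sulforhodamine B protein staining. GI50, TGI and LC50 were calculated against a time-zero control and untreated plates, with dose–response curves plotted from log10 concentration.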

[10] = test system: LOX IMVI; assay: Cytotoxicity against human LOXIMVI cells assessed as growth inhibition after 48 hrs by SRB assay; in short: as §4
[11] = test system: MCF7; assay: Cytotoxicity against human MCF7 cells assessed as growth inhibition after 48 hrs by SRB assay; in short: as §3
[12] = (§5) Cytotoxicity against human Hs578T cells assessed as growth inhibition after 48 hrs by SRB assay; conditions: Hs-578T; in short: as §4
[13] = test system: Hs-578T; assay: as §5; in short: as §4
[14] = test system: SW-620; assay: Cytotoxicity against human SW620 cells assessed as growth inhibition after 48 hrs by SRB assay
In short: (§6)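 NCI 60-cell-line screen, two stages. Five-dose testing at […]. Cellular protein measured by sulforhodamine B colorimetry after 48 h drug exposure. A time-zero control and drug-free plates are used to derive GI50, TGI and LC50 from dose-response curves plotted as log10 concentration per cell line.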

[15] = test system: SF-268; assay: Cytotoxicity against human SF268 cells assessed as growth inhibition after 48 hrs by SRB assay; in short: as §3
[16] = test system: DU-145; assay: Cytotoxicity against human DU145 cells assessed as growth inhibition after 48 hrs by SRB assay; in short: as §4
[17] = test system: NCI-H23; assay: Cytotoxicity against human NCI-H23 cells assessed as growth inhibition after 48 hrs by SRB assay; in short: as §3
[18] = test system: RPMI-8226; assay: Cytotoxicity against human RPMI8226 cells assessed as growth inhibition after 48 hrs by SRB assay; in short: as §3
[19] = test system: MOLT-4; assay: Cytotoxicity against human MOLT4 cells assessed as growth inhibition after 48 hrs by SRB assay; in short: as §3
[20] = test system: SK-OV-3; assay: Cytotoxicity against human SKOV3 cells assessed as growth inhibition after 48 hrs by SRB assay; in short: as §3
[21] = test system: RXF 393; assay: Cytotoxicity against human RXF393 cells assessed as growth inhibition after 48 hrs by SRB assay; in short: as §3
[22] = test system: PC-3; assay: Cytotoxicity against human PC3 cells assessed as growth inhibition after 48 hrs by SRB assay; in short: as §3
[23] = test system: COLO 205; assay: Cytotoxicity against human COLO205 cells assessed as growth inhibition after 48 hrs by SRB assay; in short: as §4
[24] = test system: SF-539; assay: Cytotoxicity against human SF539 cells assessed as growth inhibition after 48 hrs by SRB assay; in short: as §3
[25] = test system: OVCAR-3; assay: Cytotoxicity against human OVCAR3 cells assessed as growth inhibition after 48 hrs by SRB assay; in short: as §3
[26] = test system: HT-29; assay: Cytotoxicity against human HT-29 cells assessed as growth inhibition after 48 hrs by SRB assay; in short: as §4
[27] = test system: NCI-H322M; assay: Cytotoxicity against human NCI-H322M cells assessed as growth inhibition after 48 hrs by SRB assay; in short: as §3
[28] = test system: U-251; assay: Cytotoxicity against human U251 cells assessed as growth inhibition after 48 hrs by SRB assay; in short: as §6

In the case of O=C1c2ccccc2C(=O)c2c1ccc1[nH]c(=S)[nH]c21, the growth at 10 µM [1] is reported as 86.9%, the growth at 10 µM [2] is reported as 87.7% and the growth at 10 µM [3] is reported as 91.2%.

CCSc1nc2ccc3c(c2[nH]1)C(=O)c1ccccc1C3=O gave a GI50 [4] of 8.04 µM, an LC50 (concentration causing 50% net cell kill) [4] of over 100 µM and a TGI [4] of over 100 µM. The “growth inhibition (GI)” value [5] was “Dose-dependent effect”, the “growth inhibition (GI)” value [6] was “Dose-dependent effect” and the GI50 ([6]; SK-MEL-5, 48 h) was 33.6 µM. For the same molecule, the LC50 (concentration killing 50% of cells relative to time zero) ([6]; SK-MEL-5, 48 h) was over 100 µM, the TGI ([6]; SK-MEL-5, 48 h) was over 100 µM and the “growth inhibition (GI)” value [7] was “Dose-dependent effect”. It also gave a GI50 ([7]; SK-MEL-28, 48 h) of 43.6 µM, an LC50 ([7]; SK-MEL-28, 48 h) of over 100 µM and a TGI ([7]; SK-MEL-28, 48 h) of over 100 µM. For the same molecule, the “growth inhibition (GI)” value [8] was “Dose-dependent effect”, the GI50 ([8]; OVCAR-8, 48 h) was 15.1 µM and the LC50 ([8]; OVCAR-8, 48 h) was over 100 µM. For the same molecule, the TGI ([8]; OVCAR-8, 48 h) was over 100 µM, the “growth inhibition (GI)” value [9] was “Dose-dependent effect” and the GI50 ([9]; A549, 48 h) was 9.67 µM. The LC50 (concentration killing 50% of cells) ([9]; A549, 48 h) was over 100 µM, the TGI ([9]; A549, 48 h) was over 100 µM and the growth at 10 µM [1] was 69.3%. The GI50 [10] was 6 µM, the LC50 [10] was over 100 µM and the TGI [10] was over 100 µM. The “growth inhibition (GI)” value [10] was “Dose-dependent effect”, the “growth inhibition (GI)” value [11] was “Dose-dependent effect” and the GI50 ([11]; MCF7, 48 h) was 4.84 µM. The LC50 (concentration killing 50% of cells) ([11]; MCF7, 48 h) was over 100 µM, the TGI ([11]; MCF7, 48 h) was over 100 µM and the GI50 [12] was 5.12 µM. The TGI [12] was over 100 µM, the CC50 ([12]; read-out: LC50 (the source's name)) was over 100 µM and the “growth inhibition (GI)” value [13] was “Dose-dependent effect”. For the same molecule, the “growth inhibition (GI)” value [14] was “Dose-dependent effect”, the GI50 ([14]; SW-620, 48 h) was over 100 µM and the LC50 ([14]; SW-620, 48 h) was over 100 µM. For the same molecule, the TGI ([14]; SW-620, 48 h) was over 100 µM, the “growth inhibition (GI)” value [15] was “Dose-dependent effect” and the GI50 ([15]; SF-268, 48 h) was 18.1 µM. For the same molecule, the LC50 (concentration killing 50% of cells relative to time zero) ([15]; SF-268, 48 h) was over 100 µM, the TGI ([15]; SF-268, 48 h) was over 100 µM and the “growth inhibition (GI)” value [16] was “Dose-dependent effect”. The GI50 ([16]; DU-145, 48 h) was 7.02 µM, the TGI ([16]; DU-145, 48 h) was over 100 µM and the CC50 ([16]; DU-145, 48 h, read-out: LC50 (the source's name)) was over 100 µM. For the same molecule, the “growth inhibition (GI)” value [17] was “Dose-dependent effect”, the GI50 ([17]; NCI-H23, 48 h) was 8.6 µM and the LC50 ([17]; NCI-H23, 48 h) was over 100 µM. The TGI ([17]; NCI-H23, 48 h) was over 100 µM, the “growth inhibition (GI)” value [18] was “Dose-dependent effect” and the GI50 ([18]; RPMI-8226, 48 h) was 2.83 µM. For the same molecule, the LC50 (concentration causing 50% net cell kill) ([18]; RPMI-8226, 48 h) was over 100 µM, the TGI ([18]; RPMI-8226, 48 h) was over 100 µM and the “growth inhibition (GI)” value [19] was “Dose-dependent effect”. For the same molecule, the GI50 ([19]; MOLT-4, 48 h) was 4.05 µM, the LC50 (50% lethal concentration) ([19]; MOLT-4, 48 h) was over 100 µM and the TGI ([19]; MOLT-4, 48 h) was over 100 µM. The growth at 10 µM [2] was 35.4%, the “growth inhibition (GI)” value [20] was “Dose-dependent effect” and the GI50 ([20]; SK-OV-3, 48 h) was 3.8 µM. The LC50 (concentration killing 50% of cells present at time zero) ([20]; SK-OV-3, 48 h) was over 100 µM, the TGI ([20]; SK-OV-3, 48 h) was over 100 µM and the “growth inhibition (GI)” value [21] was “Dose-dependent effect”. For the same molecule, the GI50 ([21]; RXF 393, 48 h) was 5.17 µM, the TGI ([21]; RXF 393, 48 h) was over 100 µM and the CC50 ([21]; RXF 393, 48 h, read-out: LC50 (the source's name)) was over 100 µM. The “growth inhibition (GI)” value [22] was “Dose-dependent effect”, the GI50 ([22]; PC-3, 48 h) was 65 µM and the LC50 ([22]; PC-3, 48 h) was over 100 µM. For the same molecule, the TGI ([22]; PC-3, 48 h) was over 100 µM, the “growth inhibition (GI)” value [23] was “Dose-dependent effect” and the GI50 ([23]; COLO 205, 48 h) was 17.4 µM. For the same molecule, the LC50 ([23]; COLO 205, 48 h) was over 100 µM, the TGI ([23]; COLO 205, 48 h) was over 100 µM and the “growth inhibition (GI)” value [24] was “Dose-dependent effect”. The GI50 ([24]; SF-539, 48 h) was 22.9 µM, the TGI ([24]; SF-539, 48 h) was over 100 µM and the CC50 ([24]; SF-539, 48 h, read-out: LC50 (the source's name)) was over 100 µM. The growth at 10 µM [3] was -8.01%, the “growth inhibition (GI)” value [25] was “Dose-dependent effect” and the GI50 ([25]; OVCAR-3, 48 h) was 10.2 µM. For the same molecule, the LC50 (50% lethal concentration) ([25]; OVCAR-3, 48 h) was over 100 µM, the TGI ([25]; OVCAR-3, 48 h) was over 100 µM and the “growth inhibition (GI)” value [26] was “Dose-dependent effect”. For the same molecule, the GI50 ([26]; HT-29, 48 h) was 23.1 µM, the TGI ([26]; HT-29, 48 h) was over 100 µM and the CC50 ([26]; HT-29, 48 h, read-out: LC50 (the source's name)) was over 100 µM. It also gave a GI50 [27] of 3.24 µM, an LC50 (concentration killing 50% of cells relative to time zero) [27] of over 100 µM and a TGI [27] of over 100 µM. The “growth inhibition (GI)” value [27] was “Dose-dependent effect”, the “growth inhibition (GI)” value [28] was “Dose-dependent effect” and the GI50 ([28]; U-251, 48 h) was 19.5 µM. It also gave a TGI ([28]; U-251, 48 h) of over 100 µM and a CC50 ([28]; U-251, 48 h, read-out: LC50 (the source's name)) of over 100 µM.
